From the EternaBench riboswitch data

Test system: MS2 coat protein
Assay: apparent Kd, MS2 coat protein; higher = weaker binding; RNA-MaP array
Procedure, shortened: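 Apparent Kd was taken as the median of binding curves fitted cluster by cluster. The designed RNAs were made by transcription of sequenced DNA templates on an Illumina sequencing chip and exposed to fluorescently labeled MS2 coat protein (1.5 nM to 3 μM) at room temperature, with or without input ligand, for 0.8–1.5 h at the lowest and 10–20 min at the highest concentrations. Any design measured on fewer than 10 clusters was left out.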

[1] = designed as: OFF switch for flavin mononucleotide, no ligand
[2] = ligand present: flavin mononucleotide, designed as: OFF switch for flavin mononucleotide
[3] = designed as: ON switch for theophylline, no ligand
[4] = ligand present: theophylline, designed as: ON switch for theophylline
[5] = designed as: ON switch for flavin mononucleotide, no ligand
[6] = ligand present: flavin mononucleotide, designed as: ON switch for flavin mononucleotide
[7] = designed as: OFF switch for theophylline, no ligand
[8] = ligand present: theophylline, designed as: OFF switch for theophylline
[9] = designed as: ON switch for tryptophan, no ligand
[10] = ligand present: tryptophan, designed as: ON switch for tryptophan

Sequence | apparent Kd [1] | apparent Kd [2] | also measured
UACUCAAGAGUAAGGAUAUAGAACCAAAUAGCGGACUAGAAGGUACAUGAGGAUCACCCAUGUCAAAGACAGAA | 7.44 nM | 7.19 nM | 
GCCUAUAUUGUCAGGAUAUGCAUAAAGGAAAAGAAGCAGAAGGGACAUGAGGAUCACCCAUGUUACAGCCAAUA | 6.84 nM | 12.6 nM | 
UCAACAUGAGGAUCACCCAUGUCAUCGGCGUUCUCAGACACUAGAAGGAACAGGCGUAUCUGCGGUUAGGAUAUAGACACACAU | 31.3 nM | 31 nM | 
GAACAUGAGGAUCACCCAUGUGCUAUUGGGAAUCGCGCUACAUAGGAUAUAGAGGCGACUGUACUCUAGAAGGAUGCUAGUUUC | 38.3 nM | 37.8 nM | 
GGGCGACUAGGAUAUACAGGAAGUUAAUGAGUGUCAAAGAAACAUGAGGAUCACCCAUGUAGAAGGAGUGCUAU | 11.2 nM | 12.6 nM | 
CAUUACCAUGUUAGGAUAUCCUGCGGAAUUGCCCUGGAGAAGGAACAUGAGGAUCACCCAUGUGCACAAACAAC | 17.6 nM | 26.1 nM | 
GUAUCGGUUGAGAAGGCGGCGGAGACAUAACUUGGUCCCAACAUGAGGAUCACCCAUGUUAAAUCCGAGGAUAUCAACAAAGCC | 6.84 nM | 18.9 nM | 
GUAAGACAUGAGGAUCACCCAUGUGUCGAUACCAGCCCUGCCUCUGGCCCUUGGCAGCGACUCGCACACCUCGCACUGCACAAGU |  |  | apparent Kd [3]: 54.9 nM; apparent Kd [4]: 73.2 nM
AUCAAUGAUCGACAUGAGGAUCACCCAUGUGCUUGGCGACUAAGAAGGGCCAGGCCACCAAGGCGGCAGGAUAUUAGUAGGACC | 84.2 nM | 24.3 nM | 
CGAGCAAGAGGAUAUACGAAGACGGUAUGAGUCAACCUCAAACAUGAGGAUCACCCAUGUAGAAGGCUUCUCAU | 7.46 nM | 9.74 nM | 
CCGCGACCUGAGAAGGGCUGCCAAGGGAGACACAUGAGGAUCACCCAUGUCGGGUGGUCCUGCUAGCAGGAUAUCAUCGCAGGA | 173 nM | 225 nM | 
CUGCGCUCGAAGAAGGGCUGCCACAUGAGGAUCACCCAUGUCACUGACACCGAAGUUAGAAAGUAGCAGGAUAUUCAGGGUCCU |  |  | apparent Kd [5]: 49.2 nM; apparent Kd [6]: 32.4 nM
UAGAUCCCAGUCAGGAUAUCCAGGGAGAAUAGGAGGGAGAAGGGACAUGAGGAUCACCCAUGUAUGCGACUACC | 7.91 nM | 8.92 nM | 
GUAUAUACAUAGGAUAUGUCGGCCGGUUAUGCAACAGAAGGAUGUACAUGAGGAUCACCCAUGUCAAUUGGGAG | 74.6 nM | 220 nM | 
ACCCUCUAUGAGAAGGAGAGCUUCGCUAGUUAUCUAGGAUAUCACGGAGGACCACUGACACUCCGACAUGAGGAUCACCCAUGU |  |  | apparent Kd [5]: 16.5 nM; apparent Kd [6]: 13.9 nM
CUGACGAGCUUUUUGUCAGGUUGUGUAGAUACCAGUUCUCUGGUGAACCCUUGGCAGCUAACAACAUGAGGAUCACCCAUGUGAU |  |  | apparent Kd [7]: 83.7 nM; apparent Kd [8]: 326 nM
AUCAUAAGAGUAGGAUAUCGACAUGAGGAUCACCCAUGUACCUUGGAUGACCGCUAAUGGUUUAUCGAGAAGGACUUUUCCUCC | 8.2 nM | 10.2 nM | 
AAUGGACGAGGAUAUACAUGAGGAUCACCCAUGUCACAGUGGGCUCACCGUUCGGGUAGUAGAAGGCGUUUCUA | 107 nM | 282 nM | 
UAAUACCAUACAGGAUAUACUUAGCCCAAAACAUGAGGAUCACCCAUGUAUUGGAGUCCUCGGCGGUAGAAGGGUACAGAAAGA | 19.5 nM | 16.4 nM | 
AUGGAACAUGAGGAUCACCCAUGUGAUGAUACCAGAUUAACGCUUAUCCCUUGGCAGCAUGUCCGCCCUCAACCUGUGGCGUAUU |  |  | apparent Kd [3]: 22.2 nM; apparent Kd [4]: 26.1 nM
UCUGUGAUUCAAGGAUAUAAGUCGAGUGCUUGCUUAGAAGGUGACGAACAUGAGGAUCACCCAUGUGCUUUAUUCUUAUGCAUC | 29.2 nM | 25.6 nM | 
GUGUUACAUGAGGAUCACCCAUGUGUCUGAUGUCAAGGAUAUGACUCUUCCUUCACAAAGUCAGAAGGUGAUAUCA |  |  | apparent Kd [5]: 66.2 nM; apparent Kd [6]: 12.8 nM
CUCCUACAUGAGGAUCACCCAUGUGAGGAUAUCUCCCAGUGGGAAUAGUUUCCAUGGAAGAGAAGGCACAGUGA | 24.4 nM | 30.9 nM | 
UACAUGAGGAUCACCCAUGUGUGUAGCUAUUACUGUUACAUCUAGGAUAUGUCGGGAACUCAACAACAGAAGGAGAUAGAAGGA |  |  | apparent Kd [5]: 48.8 nM; apparent Kd [6]: 33.8 nM
GACGAGUAGACGGCCGCCACUAUGCUGCGCAGCCCUAGAAACGCACAUGAGGAUCACCCAUGUCUUAGGACCGGGUCGAACUUAA |  |  | apparent Kd [9]: 78.5 nM; apparent Kd [10]: 65.7 nM
UAAGCACAUGAGGAUCACCCAUGUAAGGAUAUCCGAUCAUGCAAUCCGGAGAUCACAAGGAGAAGGUACAUGCA | 29.6 nM | 33.3 nM | 
AGUACAAUAUUAGGAUAUUGACAAAACAUGAGGAUCACCCAUGUAAGGCAAGUGCAAGGGAGAGUCAAGAAGGAAAACUGAGUU |  |  | apparent Kd [5]: 38.4 nM; apparent Kd [6]: 30 nM

Sequence | apparent Kd [1] | apparent Kd [2] | also measured
GCCUGACCCAUAGGAUAUCGCGUAGCUGCCGGCUACGACACAUGAGGAUCACCCAUGUAUCAAAUCGAGAAGGAUGAUCUGCAA |  |  | apparent Kd [5]: 272 nM; apparent Kd [6]: 168 nM
CAACUAAAGGAGAAGGCUAACAUGAGGAUCACCCAUGUCCGCGUGUCCGCUUAUAAUGCGCGCAUAGAGGAUAUCCCAAGUUUA |  |  | apparent Kd [5]: 21.4 nM; apparent Kd [6]: 13.6 nM
GGCCUUUCGGUAAGGAUAUCCCUCCGCGCAGAUUGGGAGAAGGUACAUGAGGAUCACCCAUGUUUUAUGGCUGC | 9.4 nM | 10.8 nM | 
UGACACAUGAGGAUCACCCAUGUUGGGUAAUGUUAACGUACAAGAAGGGCAGCCGGCCGGACGUUGCAGGAUAUUGUAGCGCGA | 41.7 nM | 31.1 nM | 
AUAAAACUAAUACAUGAGGAUCACCCAUGUGAAACACAUACGAGAAGGGCGACAGUCUCAUACACGCAGGAUAUCGGCUAAACG |  |  | apparent Kd [5]: 10.8 nM; apparent Kd [6]: 9.95 nM
UUGGCACGGACGGCCGCCACUCUUUCACAUGAGGAUCACCCAUGUUAUCUAGUCCUCAGCAGAAAGAGGACCGGGUCGGAGUUGG |  |  | apparent Kd (designed as: OFF switch for tryptophan, no ligand): 126 nM; apparent Kd (ligand present: tryptophan, designed as: OFF switch for tryptophan): 122 nM
UCUGGUUGAGGAUAUACAUGAGGAUCACCCAUGUCACCUAGCAAAGUAGAGAGUAAGUGUAGAAGGCAACCUUU | 15.6 nM | 18.9 nM | 
GUUUCCUCAGGAUAUUACUGCCGGGACAUGAGGAUCACCCAUGUGGCCUCCGUAAGGCUAUAAGAAGGGAGGCGUC | 111 nM | 157 nM | 
UAGUAAACCGCAGGAUAUCCAACUUGGGCACCAGGAGAAGGGCGAUUAACAUGAGGAUCACCCAUGUAUUCGGAGAGCUUACCU |  |  | apparent Kd [5]: 10.4 nM; apparent Kd [6]: 9.18 nM
CGAACAUGAGGAUCACCCAUGUGUUUCCUUGGUAGACGACAUAGAAGGGCCGUAAAUUACAGCGGGCAGGAUAUAUGACUUAAG | 164 nM | 137 nM | 
AGCCUGGAAGCAGGAUAUGGGAUACAUGAGGAUCACCCAUGUAAGAUAAUAGGGCAACGAAGAAGCCAGAAGGGCUCGAGGUAA |  |  | apparent Kd [5]: 16.2 nM; apparent Kd [6]: 13.1 nM
UAGUAACAUGAGGAUCACCCAUGUCCGGAUACCAGACAUAUACCAGUCCCUUGGCAGCCGCCAGUUAAAAUCUAACACAAAAGUU |  |  | apparent Kd [3]: 46.2 nM; apparent Kd [4]: 21.5 nM
GAUCGUUGGGAGGAUAUCCGCAAGUCCAGGGAGGGAGAAGGCCCAACAUGAGGAUCACCCAUGUAGAAGCGCAU | 51 nM | 77.6 nM | 
AAUAAGAAAGGAUAUACAGAGGAUAAACUAAUAAAUAAAGGACAUGAGGAUCACCCAUGUAGAAGGUUCAAAAU | 11.9 nM | 11.7 nM | 
CUUCUGAAAGCAAUGGGAUCUGUUAUUGAUACCAGCAUCUGAUUUUGCCCUUGGCAGCAAGAAACAUGAGGAUCACCCAUGUGGC |  |  | apparent Kd [7]: 19.5 nM; apparent Kd [8]: 61.2 nM
UGCGGCGAAGGAUAUUGACCAAAACACAUGAGGAUCACCCAUGUACUCAUAACAUGCUAACAAGAAGGUCGCGUAA | 15.9 nM | 13.8 nM | 
UAGAAACUCGUAAGGAUAUCCGAAGAGAAAAUGAGGGAGAAGGUACAUGAGGAUCACCCAUGUAUGAAAUGGAC | 7.64 nM | 7.98 nM | 
GCAAAAUACAUGAGGAUCACCCAUGUUAAGUGGGCCUGAACAAGAAGGCAGCAAAUUUUAUUUUCUGAGGAUAUUGGCAUAUAU | 30.2 nM | 36.8 nM | 
GUGGACAUGAGGAUCACCCAUGUAAGUCGGCGAGGACCGGUACGGCCGCCACUCGUGUUCUGUCUCAGCUCAAACGUAGCCGGAA |  |  | apparent Kd [9]: 36.3 nM; apparent Kd [10]: 17.9 nM
GUCCUCGACACGGCCGCCACUGGCUCGCCUGUUGGCGCCGACCCACAUGAGGAUCACCCAUGUUCCAGGACCGGGUGUCACAGCA |  |  | apparent Kd [9]: 224 nM; apparent Kd [10]: 157 nM
GAGUACUGGUUAGGGAGAAAUACAUGAGGAUCACCCAUGUCCAGAAGGAUUCAGUAAGUGCCGGAAUAGGAUAUGGAACUAAAA |  |  | apparent Kd [5]: 246 nM; apparent Kd [6]: 105 nM
UAGAAAUCCUUGCAGGAUAUGUUGGAGUCUACAUGAGGAUCACCCAUGUUUAGUAGCAGGCGACGACAGAAGGGCAAUCUCAUGAU |  |  | apparent Kd [5]: 23.6 nM; apparent Kd [6]: 9.18 nM
UGCCUAUACCAGAAGGGCGUACGGGAAAACAUGAGGAUCACCCAUGUGAGAUCAUCAUCGCUAGCGCAGGAUAUGGAAGUUCGG | 25 nM | 29.4 nM | 
GCCAGCAGUACAUGAGGAUCACCCAUGUCCCUUGUACUUUUAUAGGAUAUACGAGUGGCUACCAUGUAGAAGGAUAGAAUUGUC | 932 nM | 606 nM | 
GCUCUGUCAGGAUAUAGGACGGCAACAGGCAAACUAAGCAACUAGAAGGGACAUGAGGAUCACCCAUGUAGCGC | 9.33 nM | 9.2 nM | 
CAGUAAGUAGGAUAUGUAUCAAGCUACAUGAGGAUCACCCAUGUGAACCCUAACAGCUGAACAGAAGGACUGUGUG | 156 nM | 198 nM | 
GAUCUGUGAGGAUAUUGUUAGAGCAUUCAACCAUCGAAUGCCAAGAAGGCACAUGAGGAUCACCCAUGUAGACA | 7.9 nM | 10.4 nM | 
